This is an account of results in ChEMBL document CHEMBL1124101, “Asymmetrical bisintercalators as potential antitumor agents” (1988).

The structures appear in SMILES notation.

Test [1] has as its system L1210. Put plainly: Optimal dose for anti-tumor activity in vivo on L1210-infected mice. Type of test: functional, Mus musculus.
Test [2] has as its system Nucleic Acid. Put plainly: Binding affinity for DNA. Type of test: nucleic-acid assay. Put shortly:
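Fluorometric competition with ethidium dimer (6.4 × 10^-7 M) pre-equilibrated 24 h with calf thymus DNA (1.6 × 10^-6 M base pairs). Drug was added at varying concentrations. Fluorescence was excited at 540 nm and read at 610 nm. Bound ethidium dimer per base pair was derived, and computed displacement curves were fitted to the experimental ones to give apparent affinity constants (M^-1).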

The species entered for test [3] is Mus musculus. Put plainly: Treated mean survival time per control mean survival time. In kind it is functional.
In test [4] the test system is Escherichia coli. Put plainly: Cytotoxicity on Escherichia coli polA strain mutant expressed as dose required to inhibit 37% of cell growth. Type of test: functional.
The subject of test [5] is L1210. Put plainly: Dose that inhibits 50% of the L1210 cell growth after 24 hr exposure to the compound. Type of test: functional. The settings on record: Mus musculus, L1210, 24 h; read-out: ED50 (the source's name).
The test system of test [6] is L1210. Put plainly: Dose required to inhibit the cloning efficiency to a factor of 37%,measured in vitro on L1210 cells after 24-h exposure.
Test [7] has as its system L1210. Put plainly: Maximal tolerated dose for anti-tumor activity in vivo on L1210-infected mice. In kind it is functional, Mus musculus.

`COc1ccc2[nH]c3ccc4cc[n+](CCCN5CCC(C6CCN(CC[n+]7ccc8ccc9[nH]c%10ccc(OC)cc%10c9c8c7)CC6)CC5)cc4c3c2c1.CS(=O)(=O)[O-].CS(=O)(=O)[O-]` returned an OD in test [1] of 10 mg/kg. This molecule returned a K app x10e-7 in test [2] of 5 M⁻¹. The T/C in test [3] was 137%. The EC37 was 0.016 µM in test [4] and 0.09 µM in test [6]. The EC50 in test [5] turned out to be 720 nM. Also, in test [7], the maximal tolerated dose (MTD) came out at 20 mg/kg.

`COc1ccc2c(c1)c1c3c[n+](CCN4CCC(C5CCN(CC[n+]6ccc7ccc8c(c7c6)c6cc(OC)ccc6n8C)CC5)CC4)ccc3ccc1n2C.CS(=O)(=O)[O-].CS(=O)(=O)[O-]` had an OD in test [1] of 2.5 mg/kg. Moreover, the K app x10e-7 in test [2] stood at 2 M⁻¹. In test [3], the T/C amounted to 178%. Besides, the EC37 came to 0.013 µM in test [4] and 0.006 µM in test [6]. Further, in test [5], the EC50 was determined as 360 nM. In addition, the MTD in test [7] worked out at 10 mg/kg.

For the molecule `COc1ccc2c(c1)c1c3c[n+](CCN4CCC(CCCC5CCN(CC[n+]6ccc7ccc8c(c7c6)c6cc(OC)ccc6n8C)CC5)CC4)ccc3ccc1n2C.CS(=O)(=O)[O-].CS(=O)(=O)[O-]`, in test [1], the OD came to 10 mg/kg. In addition, the K app x10e-7 in test [2] was found to be 20 M⁻¹. Besides, the EC37 in test [4] amounted to 0.009 µM; in test [6], 0.15 µM. Further, the EC50 in test [5] stood at 260 nM. In test [7], the MTD stood at 10 mg/kg.

For `COc1ccc2[nH]c3ccc4cc[n+](CCN5CCC(CCC6CCN(CC[n+]7ccc8ccc9[nH]c%10ccc(OC)cc%10c9c8c7)CC6)CC5)cc4c3c2c1.CS(=O)(=O)[O-].CS(=O)(=O)[O-]`, the OD in test [1] worked out at 5 mg/kg. The same molecule displayed a K app x10e-7 in test [2] of 7 M⁻¹. The molecule also gave a T/C in test [3] of 143%. Moreover, the EC37 worked out at 0.015 µM in test [4] and 0.22 µM in test [6]. Besides, in test [5], the EC50 turned out to be 1340 nM. The MTD in test [7] amounted to 20 mg/kg.

Regarding `COc1ccc2nc3cc(Cl)ccc3c(NCCN3CCC(C4CCN(CC[n+]5ccc6ccc7[nH]c8ccc(OC)cc8c7c6c5)CC4)CC3)c2c1.[Cl-]`, in test [1], the OD came out at 15 mg/kg. The K app x10e-7 in test [2] came to 5 M⁻¹. Further, the figures for the EC37 in test [4] and in test [6] were 0.057 µM and 17 µM, respectively. The EC50 in test [5] worked out at 2700 nM. In test [7], the MTD stood at 15 mg/kg.

Molecule `COc1ccc2[nH]c3ccc4cc[n+](CCN5CCC(CCCC6CCN(CC[n+]7ccc8ccc9[nH]c%10ccc(OC)cc%10c9c8c7)CC6)CC5)cc4c3c2c1.CS(=O)(=O)[O-].CS(=O)(=O)[O-]` yielded an OD in test [1] of 5 mg/kg. In test [2], this molecule had a K app x10e-7 of 5 M⁻¹. In addition, the EC37 was found to be 0.087 µM in test [4] and 0.14 µM in test [6]. The EC50 in test [5] stood at 340 nM. Besides, the MTD in test [7] amounted to 10 mg/kg.

In the case of `COc1ccc2c(c1)c1c3c[n+](CCCN4CCC(C5CCN(CC[n+]6ccc7ccc8c(c7c6)c6cc(OC)ccc6n8C)CC5)CC4)ccc3ccc1n2C.CS(=O)(=O)[O-].CS(=O)(=O)[O-]`, the OD in test [1] turned out to be 10 mg/kg. Also, in test [2], the K app x10e-7 is 1 M⁻¹. The molecule further had a T/C in test [3] of 128%. For the same molecule, the EC37 came out at 0.025 µM in test [4] and 0.112 µM in test [6]. Besides, the EC50 in test [5] was greater than 900 nM. Further, in test [7], the MTD stood at 10 mg/kg.

Regarding `COc1ccc2c(c1)c1c3c[n+](CCN4CCC(CC5CCN(CC[n+]6ccc7ccc8c(c7c6)c6cc(OC)ccc6n8C)CC5)CC4)ccc3ccc1n2C.CS(=O)(=O)[O-].CS(=O)(=O)[O-]`, the OD in test [1] was determined as 3 mg/kg. In addition, the K app x10e-7 in test [2] was 20 M⁻¹. Further, the T/C in test [3] was determined as 190%. The EC37 in test [4] is 0.014 µM; in test [6], 0.013 µM. Further, the EC50 in test [5] turned out to be 700 nM. Besides, the MTD in test [7] stood at 10 mg/kg.

For the molecule `COc1ccc2[nH]c3ccc4cc[n+](CCN5CCC(C6CCN(CC[n+]7ccc8ccc9[nH]c%10ccc(OC)cc%10c9c8c7)CC6)CC5)cc4c3c2c1.CS(=O)(=O)[O-].CS(=O)(=O)[O-]`, the OD in test [1] came out at 10 mg/kg. Also, the K app x10e-7 in test [2] was found to be 1 M⁻¹. The molecule further came in with a T/C in test [3] of 182%. For the same molecule, the EC37 stood at 0.013 µM in test [4] and 0.024 µM in test [6]. In addition, the EC50 in test [5] came to 190 nM. This molecule also yielded an MTD in test [7] of 10 mg/kg.

`COc1ccc2c(c1)c1c3c[n+](CCN4CCC(CCC5CCN(CC[n+]6ccc7ccc8c(c7c6)c6cc(OC)ccc6n8C)CC5)CC4)ccc3ccc1n2C.CS(=O)(=O)[O-].CS(=O)(=O)[O-]`: the OD in test [1] is 5 mg/kg. The K app x10e-7 in test [2] is 3 M⁻¹. Also, the T/C in test [3] amounted to 170%. In addition, the EC37 was 0.225 µM in test [4] and 0.77 µM in test [6]. Further, the EC50 in test [5] was 900 nM. The same molecule registered an MTD in test [7] of 10 mg/kg.

The molecule `COc1ccc2[nH]c3ccc4cc[n+](CCN5CCC(CC6CCN(CC[n+]7ccc8ccc9[nH]c%10ccc(OC)cc%10c9c8c7)CC6)CC5)cc4c3c2c1.CS(=O)(=O)[O-].CS(=O)(=O)[O-]` yielded an OD in test [1] of 7 mg/kg. Also, the K app x10e-7 in test [2] came out at 10 M⁻¹. Besides, the T/C in test [3] is recorded as 175%. In addition, the EC37 in test [4] is 0.021 µM; in test [6], 0.063 µM. Moreover, the EC50 in test [5] amounted to 1080 nM. The molecule also came in with an MTD in test [7] of 30 mg/kg.

`COc1ccc2nc3cc(Cl)ccc3c(NCCN3CCC(C4CCN(CC[n+]5ccc6ccc7c(c6c5)c5cc(OC)ccc5n7C)CC4)CC3)c2c1.CS(=O)(=O)[O-]` came in with an OD in test [1] of 15 mg/kg. In test [2], this molecule displayed a K app x10e-7 of 10 M⁻¹. Further, the values for the EC37 in test [4] and in test [6] were 0.029 µM and greater than 0.9 µM, respectively. For the same molecule, the EC50 in test [5] was 240 nM. The MTD in test [7] worked out at 15 mg/kg.

For orientation: T/C means the result in the treated group divided by that in the control group, in per cent. The MTD is the highest dose tested that stayed within the study's limit of toxicity. Lower therefore signals a narrow tolerated range.
